The text below walks through data of ChEMBL document CHEMBL1157691, “Synthesis and antiproliferative evaluations of certain 2-phenylvinylquinoline (2-styrylquinoline) and 2-furanylvinylquinoline derivatives” (Bioorg Med Chem, 2010).

The structures appear in SMILES notation.

In one assay the test system is SF-268. The assay is described as follows: Antiproliferative activity against human SF268 cells assessed as cell survival at 4 ug/mL after 72 hrs by MTS assay relative to control. It is filed as functional. As to conditions: SF-268, 72 h, read-out: Survival. The gist of the method:
(§1)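 Log-phase cells seeded at 5000 cells/mL/well in 24-well format. They were then exposed to test agents at a single concentration of 4.0 μg/mL for 72 h. Growth and viability were read by MTS assay.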
(Tetrazolium dyes change colour on reduction, which living cells bring about.)

In assay [1] the test system is MCF7. The assay is described as follows: Antiproliferative activity against human MCF7 cells assessed as cell survival at 4 ug/mL after 72 hrs by MTS assay relative to control. The format is functional. As to conditions: MCF7, 72 h, read-out: Survival. The gist of the method: as §1
The test system of another assay is NCI-H460. The assay is described as follows: Antiproliferative activity against human NCI-H460 cells assessed as cell survival at 4 ug/mL after 72 hrs by MTS assay relative to control. The format is functional. As to conditions: NCI-H460, 72 h, read-out: Survival. The gist of the method:
as §1

In assay [2] the test system is MCF7. The assay is described as follows: Antiproliferative activity against human MCF7 cells after 48 hrs by ATPlite assay. It is filed as functional, cell-based. As to conditions: MCF7, 48 h.
The next assay concerns PC-3. The assay is described as follows: Antiproliferative activity against human PC3 cells after 48 hrs by ATPlite assay. It is filed as functional, cell-based. As to conditions: PC-3, 48 h. Background: In ATP-based viability assays light output follows the ATP content of the culture.
The subject of another assay is LNCaP. The assay is described as follows: Antiproliferative activity against human LNCAP cells after 48 hrs by ATPlite assay. It is filed as functional, cell-based.
Assay [3] in a line: Growth inhibition of human NCI60 cells. The format is functional.

For `Oc1ccc(/C=C/c2ccc3cccc(O)c3n2)cc1`, the viability at 4 µg/mL in the assay on SF-268 came out at 78%; in the assay on MCF7 [1] it was 108%; with NCI-H460 it was 52%.
For `Oc1cccc2ccc(/C=C/c3ccco3)nc12`, the viability at 4 µg/mL in the assay with SF-268 was found to be 76%; with MCF7 [1] it was 110%; in the assay with NCI-H460, 70%.
Taken in the same sequence, the figures for `Oc1cccc(/C=C/c2ccc3cccc(O)c3n2)c1O` were 52%, 95% and 53%.
Usually IC50 stands for the concentration that gives 50% inhibition. Lower therefore signals inhibition by little substance. As for `CC(=O)c1ccc(Nc2cc(/C=C/c3ccc([N+](=O)[O-])o3)nc3ccccc23)cc1`, the viability at 4 µg/mL in the assay with SF-268, in the assay on MCF7 [1] and in the assay with NCI-H460 was below 20% in each case. Also, the IC50 with MCF7 [2] was determined as 430 nM; with PC-3, 450 nM; in the assay with LNCaP it was 4120 nM.
As to `CC(=O)c1ccc(Nc2cc(/C=C/c3ccccc3)nc3ccccc23)cc1`, the figures for the viability at 4 µg/mL in the assay on SF-268, in the assay on MCF7 [1] and in the assay with NCI-H460 were 107%, 83% and 52%, respectively.
Take `C/C(=N\O)c1ccc(Nc2cc(/C=C/c3ccc([N+](=O)[O-])o3)nc3ccccc23)cc1`: the viability at 4 µg/mL in the assay with SF-268, in the assay on MCF7 [1] and with NCI-H460 was below 20% in each case. Moreover, the IC50 in the assay with MCF7 [2] was 250 nM; with PC-3 it was 190 nM; in the assay with LNCaP it was 950 nM.
As to `CO/N=C(\C)c1ccc(Nc2cc(/C=C/c3ccc([N+](=O)[O-])o3)nc3ccccc23)cc1`, the viability at 4 µg/mL with SF-268, in the assay with MCF7 [1] and with NCI-H460 was below 20% each time. The half-maximal inhibitory concentration (IC50) in the assay with MCF7 [2] is 400 nM; in the assay on PC-3, 520 nM; with LNCaP, 1040 nM.
Regarding `COc1cccc2c(Nc3ccc(C(C)=O)cc3)cc(/C=C/c3ccccc3)nc12`, the viability at 4 µg/mL came to 114% with SF-268, 95% with MCF7 [1] and 75% with NCI-H460.
Regarding `C/C(=N/O)c1ccc(Nc2cc(/C=C/c3ccccc3)nc3ccccc23)cc1`, the viability at 4 µg/mL turned out to be 90% in the assay with SF-268, 54% with MCF7 [1] and 67% with NCI-H460.
For `CO/N=C(/C)c1ccc(Nc2cc(/C=C/c3ccccc3)nc3ccccc23)cc1`, the values for the viability at 4 µg/mL in the assay with SF-268, in the assay with MCF7 [1] and in the assay on NCI-H460 were 112%, 108% and 79%, respectively.
For `Oc1cccc2ccc(/C=C/c3ccc(F)cc3)nc12` the same measures were 82%, 103% and 66%.
For `COc1cccc2c(Nc3ccc(/C(C)=N\O)cc3)cc(/C=C/c3ccccc3)nc12` the same measures were 63%, 40% and below 20%.
Taken in the same sequence, the figures for `CO/N=C(/C)c1ccc(Nc2cc(/C=C/c3ccccc3)nc3c(OC)cccc23)cc1` were 97%, 97% and 87%.
Turning to `N#Cc1ccc(/C=C/c2ccc3cccc(O)c3n2)cc1`, the viability at 4 µg/mL with SF-268 stood at 90%; in the assay with MCF7 [1] it was 107%; with NCI-H460, 66%.
For `Oc1cc(/C=C/c2ccccc2)nc2ccccc12` the same measures were 120%, 119% and 118%.
For `Clc1cc(/C=C/c2ccccc2)nc2ccccc12` the same measures were 118%, 120% and 109%.
The GI50 is the concentration giving 50% growth inhibition. On to `CC(=O)c1ccc(Nc2c3ccccc3nc3occc23)cc1`, for which, in assay [3], the GI50 was found to be 25 nM.
Turning to `COc1cccc2c(Cl)cc(/C=C/c3ccccc3)nc12`, the viability at 4 µg/mL in the assay with SF-268 is 81%; with MCF7 [1] it was 99%; in the assay on NCI-H460, 109%.
Taken in the same sequence, the figures for `O=[N+]([O-])c1ccc(/C=C/c2ccc3cccc(O)c3n2)cc1` were 77%, 89% and 52%.
For `COc1cccc2c(O)cc(/C=C/c3ccccc3)nc12` the same measures were 119%, 104% and 111%.
Taken in the same sequence, the figures for `Oc1cccc2ccc(/C=C/c3cccnc3)nc12` were 89%, 115% and 63%.
For `Oc1cccc2ccc(/C=C/c3ccccc3)nc12`, the viability at 4 µg/mL with SF-268 stood at 72%; in the assay on MCF7 [1], 110%; in the assay with NCI-H460, 55%.
Consider `COc1cc(NS(C)(=O)=O)ccc1Nc1c2ccccc2nc2ccccc12` [AMSACRINE], for which the GI50 in assay [3] was 440 nM.
Still for that read-out and setting: with `COc1cccc2c1C(=O)c1c(O)c3c(c(O)c1C2=O)C[C@@](O)(C(C)=O)C[C@@H]3O[C@H]1C[C@H](N)[C@H](O)[C@H](C)O1` [DAUNORUBICIN] the figure was 44 nM.
